Laboratory results taken from ChEMBL document CHEMBL4622869, “Discovery and structure-activity relationships study of positive allosteric modulators of the M3 muscarinic acetylcholine receptor” (Bioorg Med Chem, 2020).

Legend:
[1] = molecular target: Muscarinic acetylcholine receptor M3 (Rattus norvegicus) (UniProt P08483); assay: Positive allosteric modulation of muscarinic acetylcholine receptor M3 in Sprague-Dawley rat urinary bladder assessed as increase in 8 Hz electrical field stimulation-induced bladder contraction by measuring tension of isolated bladder contraction at 1 uM (reference value: 2.21 +/- 0.26 g)
Muscarinic acetylcholine receptor M3 (Rattus norvegicus), sequence (P08483 whole entry, looked up): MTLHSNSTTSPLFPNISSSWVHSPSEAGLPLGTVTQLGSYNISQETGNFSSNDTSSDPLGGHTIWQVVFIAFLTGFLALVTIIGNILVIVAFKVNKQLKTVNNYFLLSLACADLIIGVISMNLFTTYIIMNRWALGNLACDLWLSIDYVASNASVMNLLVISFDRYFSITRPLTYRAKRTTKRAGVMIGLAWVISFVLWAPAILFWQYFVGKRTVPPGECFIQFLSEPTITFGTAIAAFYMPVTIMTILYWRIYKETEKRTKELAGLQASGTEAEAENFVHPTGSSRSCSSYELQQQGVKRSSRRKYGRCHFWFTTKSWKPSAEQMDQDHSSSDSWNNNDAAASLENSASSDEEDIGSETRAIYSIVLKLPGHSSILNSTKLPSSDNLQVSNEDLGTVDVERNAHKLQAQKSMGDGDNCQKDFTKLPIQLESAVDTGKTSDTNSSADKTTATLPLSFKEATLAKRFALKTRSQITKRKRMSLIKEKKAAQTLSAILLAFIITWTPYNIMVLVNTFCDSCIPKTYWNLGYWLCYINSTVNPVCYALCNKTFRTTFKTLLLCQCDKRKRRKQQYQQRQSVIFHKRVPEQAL
In short: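 Female Sprague-Dawley rats, 9–10 weeks old. Longitudinal bladder strips (~10×2 mm) in Krebs at 37°C, gassed with 95% O2/5% CO2. EFS at 8 Hz, 10 s trains, 0.3 ms pulses, voltage set to give about half-maximal response. Drug added cumulatively at 1, 3 and 10 μM, 10 stimulations per concentration. Contraction = peak minus basal tone, averaged over the last 3 contractions and compared with pre-drug value (n=7).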

[2] = molecular target: T1, Muscarinic acetylcholine receptor M4 (Homo sapiens) (UniProt P08173); assay: (§1) Positive allosteric modulation of recombinant human muscarinic acetylcholine receptor M4 expressed in CHOK1 cells coexpressing G-alpha16 assessed as increase in carbachol-induced intracellular calcium flux at 10 uM preincubated for 5 mins followed by carbachol addition by Fluo4-AM dye based FLIPR assay relative to carbachol; assay type: functional, cell-based; conditions: CHO-K1
T1 sequence (whole entry): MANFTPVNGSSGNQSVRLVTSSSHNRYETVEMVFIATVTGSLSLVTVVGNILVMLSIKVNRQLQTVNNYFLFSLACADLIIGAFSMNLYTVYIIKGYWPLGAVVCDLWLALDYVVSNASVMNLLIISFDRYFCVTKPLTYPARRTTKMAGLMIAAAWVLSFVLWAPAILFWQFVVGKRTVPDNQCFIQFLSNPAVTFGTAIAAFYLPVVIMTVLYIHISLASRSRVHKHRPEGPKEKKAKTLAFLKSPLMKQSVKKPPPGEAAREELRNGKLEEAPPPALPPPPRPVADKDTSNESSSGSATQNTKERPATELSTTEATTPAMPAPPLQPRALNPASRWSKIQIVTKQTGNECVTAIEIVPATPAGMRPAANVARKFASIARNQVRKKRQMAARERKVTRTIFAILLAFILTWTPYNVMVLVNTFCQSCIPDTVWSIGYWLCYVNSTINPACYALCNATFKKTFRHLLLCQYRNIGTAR
In short: (§2)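 CHO-K1 cells stably expressing human or rat M1–M5; M2 and M4 lines also co-express human Gα16. Cells loaded with 3.1 μM Fluo-4 AM in HBSS/20 mM HEPES pH 7.5/BSA/2.5 mM probenecid for ~2 h at room temperature. Test substance at 10 μM final, then carbachol (0.0024 nM–100 μM) ~5 min later; Ca2+ read by FLIPR Tetra. Fold shift = carbachol EC50 without / with test substance, from logistic fits.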

[3] = molecular target: T2, Muscarinic acetylcholine receptor M4 (Rattus norvegicus) (UniProt P08485); assay: as §1, with “rat” for “human”; assay type: functional, cell-based; conditions: CHO-K1; in short: as §2
T2 sequence (whole entry): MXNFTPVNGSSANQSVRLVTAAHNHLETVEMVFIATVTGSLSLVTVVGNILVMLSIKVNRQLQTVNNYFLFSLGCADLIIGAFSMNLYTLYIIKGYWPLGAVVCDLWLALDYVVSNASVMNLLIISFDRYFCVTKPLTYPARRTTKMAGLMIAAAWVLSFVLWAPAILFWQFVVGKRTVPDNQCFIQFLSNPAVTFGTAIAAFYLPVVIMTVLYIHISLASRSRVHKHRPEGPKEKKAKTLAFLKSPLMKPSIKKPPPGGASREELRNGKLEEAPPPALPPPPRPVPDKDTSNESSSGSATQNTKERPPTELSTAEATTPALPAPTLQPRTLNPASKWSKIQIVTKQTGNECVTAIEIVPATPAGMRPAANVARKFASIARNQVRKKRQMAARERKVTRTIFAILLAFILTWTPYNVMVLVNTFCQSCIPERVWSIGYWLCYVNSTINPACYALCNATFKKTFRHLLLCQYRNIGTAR

[4] = molecular target: T3, Muscarinic acetylcholine receptor M5 (Rattus norvegicus) (UniProt P08911); assay: Positive allosteric modulation of recombinant rat muscarinic acetylcholine receptor M5 expressed in CHOK1 cells assessed as increase in carbachol-induced intracellular calcium flux at 10 uM preincubated for 5 mins followed by carbachol addition by Fluo4-AM dye based FLIPR assay relative to carbachol; assay type: functional, cell-based; conditions: CHO-K1; in short: as §2
T3 sequence (whole entry): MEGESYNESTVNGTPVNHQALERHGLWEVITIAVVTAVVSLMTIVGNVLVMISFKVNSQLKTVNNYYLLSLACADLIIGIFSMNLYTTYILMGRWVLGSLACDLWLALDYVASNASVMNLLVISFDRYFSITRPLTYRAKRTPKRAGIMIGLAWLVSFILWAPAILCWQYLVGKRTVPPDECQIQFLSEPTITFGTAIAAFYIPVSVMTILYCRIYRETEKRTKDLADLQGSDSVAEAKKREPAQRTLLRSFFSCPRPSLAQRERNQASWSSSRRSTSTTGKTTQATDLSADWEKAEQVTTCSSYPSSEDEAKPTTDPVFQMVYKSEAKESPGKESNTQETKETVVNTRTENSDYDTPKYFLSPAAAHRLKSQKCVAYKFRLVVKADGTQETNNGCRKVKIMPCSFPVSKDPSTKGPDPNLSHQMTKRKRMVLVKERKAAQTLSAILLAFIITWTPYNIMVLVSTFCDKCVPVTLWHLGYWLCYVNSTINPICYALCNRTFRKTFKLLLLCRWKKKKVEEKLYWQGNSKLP

[5] = Cmax in Crl:CD(SD) rat at 1 mg/kg, po measured up to 24 hrs by LC-MS/MS analysis; assay type: ADME, organism-based; parameters: dose 1 mg/kg, route oral; conditions: in vivo
In short: (§3)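 Male Crl:CD(SD) rats, 8 weeks old, food deprived (n=4); iv 0.3 mg/kg or po 1 mg/kg in DMF/propylene glycol/water for injection (1/1/8) containing 1 M NaOH (2 equivalents). Plasma sampled to 24 h, assayed by validated LC-MS/MS. Parameters from each animal by noncompartmental analysis, reported as means.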

[6] = Half life in Crl:CD(SD) rat at 0.3 mg/kg, iv measured up to 24 hrs by LC-MS/MS analysis; assay type: ADME, organism-based; conditions: in vivo; in short: as §3
[7] = Half life in Crl:CD(SD) rat at 1 mg/kg, po measured up to 24 hrs by LC-MS/MS analysis; assay type: ADME, organism-based; conditions: in vivo; in short: as §3
[8] = Total clearance in Crl:CD(SD) rat at 0.3 mg/kg, iv measured up to 24 hrs by LC-MS/MS analysis; assay type: ADME, organism-based; conditions: in vivo; in short: as §3
[9] = Volume of distribution at steady state in Crl:CD(SD) rat at 0.3 mg/kg, iv measured up to 24 hrs by LC-MS/MS analysis; assay type: ADME, organism-based; conditions: in vivo, read-out: Vdss; in short: as §3
[10] = molecular target: Muscarinic acetylcholine receptor M3 (Homo sapiens) (UniProt P20309); assay: Positive allosteric modulation of recombinant human muscarinic acetylcholine receptor M3 expressed in CHOK1 cells assessed as increase in carbachol-induced intracellular calcium flux preincubated for 5 mins followed by carbachol addition by Fluo4-AM dye based FLIPR assay; assay type: functional, cell-based; conditions: CHO-K1
Muscarinic acetylcholine receptor M3 (Homo sapiens), sequence (P20309 whole entry, looked up): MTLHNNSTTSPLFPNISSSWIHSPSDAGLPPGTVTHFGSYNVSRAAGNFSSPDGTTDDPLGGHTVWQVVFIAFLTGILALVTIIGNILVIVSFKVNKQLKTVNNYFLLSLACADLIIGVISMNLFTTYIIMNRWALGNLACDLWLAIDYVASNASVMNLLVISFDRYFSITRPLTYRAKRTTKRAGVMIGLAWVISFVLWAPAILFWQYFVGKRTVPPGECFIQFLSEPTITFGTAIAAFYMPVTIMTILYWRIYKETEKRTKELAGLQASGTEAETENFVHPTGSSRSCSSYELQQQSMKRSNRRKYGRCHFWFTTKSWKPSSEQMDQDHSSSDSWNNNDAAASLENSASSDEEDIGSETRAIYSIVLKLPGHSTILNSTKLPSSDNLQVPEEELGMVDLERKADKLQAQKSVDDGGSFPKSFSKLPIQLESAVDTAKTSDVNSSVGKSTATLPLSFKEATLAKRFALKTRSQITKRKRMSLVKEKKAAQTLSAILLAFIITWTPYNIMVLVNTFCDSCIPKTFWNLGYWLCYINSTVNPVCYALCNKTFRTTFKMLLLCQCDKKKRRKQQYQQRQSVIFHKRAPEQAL
In short: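 Human M3 in CHO-K1 cells, Fluo-4 AM loaded (3.1 μM, ~2 h, room temperature). Test substance at 0.01–30 μM added ~5 min before a carbachol concentration series (0.0024 nM–100 μM); Ca2+ flux read on FLIPR Tetra to give carbachol concentration-response curves, with DMSO as vehicle.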

Question: Which Activity [1] does the source give for `CC[C@@H]1CCCN1Cc1sc(NC(=O)c2cnc(N3CCC(C(=O)O)CC3)cn2)nc1-c1ccc(OC)c(C(F)(F)F)c1.Cl.Cl` here?
Answer: 2.34 g

Question: What about the fold change (FC) [2] of the same molecule?
Answer: 1

Question: What about the fold change (FC) [3] of the same molecule?
Answer: 0.7

Question: What about the fold change (FC) [4] of the same molecule?
Answer: 110

Question: And the Cmax [5]?
Answer: 85.3 ng/mL

Question: And the half-life [6]?
Answer: 2.43 h

Question: And the half-life [7]?
Answer: 2.16 h

Question: And the clearance [8]?
Answer: 15.3 mL/min/kg

Question: What about the Vd [9] of the same molecule?
Answer: 1.59 L/kg

Question: And the Activity [10]?
Answer: Dose-dependent effect
